Results on 55 compounds are retold here after PubChem BioAssay AID685 (PCMD, 2007).

The test is described as follows: yeast growth toxicity, wild-type and mutant, primary screen, cytotoxicity control for eIF2B function restoration project, wild-type and eIF2Bepsilon R284H mutant, A595 (AID 685).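 Also: 0% = untreated cell controls and 100% = YPD media blanks without cells.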 To be noted: A595 turbidity, 16 h, stronger effect = higher value, screened at 25 µM (by protocol). Summed up:
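Incubation: 16 h growth with compound, 30 °C; Material: S. cerevisiae wild-type or eIF2Bepsilon-R284H mutant strain; Signal: turbidity measured as absorbance at 595 nm; Medium: YPD yeast growth medium; Measure: growth inhibition (%) versus cell controls and blanks; Doses: 25 µM single dose.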

[1] abbreviates: S. cerevisiae eIF2Bepsilon-R284H mutant growth.

The campaign covered roughly 30,000 compounds. About 80 (0.3%) were called active.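 The calls were made as follows: active = mutant and wild-type yeast strains alike exhibit over 30% growth inhibition; inconclusive = a strain exceeds 50% while the second remains under 30%; inactive = the rest.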 The full list was thinned out, with actives kept by preference.

With `Cc1ccc(Cc2c(C)nc3nc(SCC(=O)NCCN4CCOCC4)nn3c2C)cc1`, the growth inhibition under setting [1] is 0% and the growth inhibition (S. cerevisiae wild-type growth) was 3.33% (inactive).
On the same counts, the results for `Cc1cc(NC(=O)CN2CCCC(C)C2)n(-c2nc3ccccc3s2)n1` (stereo not given) are -42.9% and -15.7% (inactive).
On the same counts, the results for `Cc1ccoc1C(=O)Nc1cccc(Oc2ccccc2)c1` are 20% and 20.3% (inactive).
On the same counts, the results for `COCCCNC(=O)COc1cc(C)c(Cl)c(C)c1` are -13.6% and 8.44% (inactive).
Regarding `Cc1cc2nc(C)n(CCCNC(=O)Nc3ccccc3)c2cc1C`, the growth inhibition reads like this: under setting [1], -4.76%; (S. cerevisiae wild-type growth) 26.8% (inactive).
For `CS(=O)(=O)Nc1ccc(C(=O)N2CCCC2)cc1`, the growth inhibition was 11.6% under setting [1] and 38.3% (inactive) (S. cerevisiae wild-type growth).
On to `O=C(NCC1CCC(C(=O)O)CC1)OCc1ccccc1` (stereo not given), for which the growth inhibition under setting [1] was determined as 0% and the growth inhibition (S. cerevisiae wild-type growth) was -12.5% (inactive).
On to `CC(C)(C)C(=O)Cn1c(NCCO)nc2ccccc21`, for which the growth inhibition is -6.25% under setting [1] and 21% (inactive) (S. cerevisiae wild-type growth).
On to `COC(=O)/C(NC(C)=O)=C(\C)c1ccc(Cl)cc1`, for which the growth inhibition reads like this: under setting [1], -32.3%; (S. cerevisiae wild-type growth) 8.3% (inactive).
As to `CN(Cc1ccccc1)C(=O)COc1ccccc1`, the growth inhibition is 16.7% under setting [1] and 1.03% (inactive) (S. cerevisiae wild-type growth).
Consider `CCn1c(-c2ccoc2C)n[nH]c1=S`, for which the growth inhibition was 22.8% under setting [1] and 21.4% (inactive) (S. cerevisiae wild-type growth).
On the same counts, the results for `COC(=O)CNC(=O)c1ccccc1F` are 16.3% and 19.7% (inactive).
On the same counts, the results for `CCCCCCNC(=O)CSc1nccn1Cc1ccccc1` are 11.1% and 20.4% (inactive).
Taken in the same sequence, the figures for `CCN(c1ccccc1)S(=O)(=O)c1ccc(NC(=O)C(C)(C)C)cc1` were 15% and -4.62% (inactive).
As for `Cc1ccc(S(=O)(=O)N(C)C2(C)CCS(=O)(=O)C2)cc1` (stereo not given), the growth inhibition reads like this: under setting [1], 5%; (S. cerevisiae wild-type growth) -6.15% (inactive).
On the same counts, the results for `CN1CCN(C(=O)Cn2c(C(F)(F)F)nc3ccccc32)CC1` are 25% and 9.62% (inactive).
For `COc1ccc(CN2CN(C(C)C)CSC2=S)cc1`, the growth inhibition runs as follows: under setting [1], 81.8%; (S. cerevisiae wild-type growth) 44.7% (active).
For the compound `CCn1nc(C)c(NC(=O)/C=C/c2ccc(OC)c(COc3ccc(Br)cc3)c2)c1C`, the growth inhibition by setting is: under setting [1], 50%; (S. cerevisiae wild-type growth) 54.5% (active).
As for `CCC1CCCCN1CCCNC(=O)C1CCC(Cn2c(=O)[nH]c3ccccc3c2=O)CC1` (stereo not given), the growth inhibition reads like this: under setting [1], 15.6%; (S. cerevisiae wild-type growth) 10% (inactive).
Taken in the same sequence, the figures for `COc1ccc(OCC(=O)N2CCOCC2)cc1` were 17.9% and 15.5% (inactive).
Taken in the same sequence, the figures for `CC(C)Oc1ccc(Oc2ccc(C(F)(F)F)cn2)cc1` were 7.69% and 6% (inactive).
Turning to `Cn1c(N)c(C(=O)COC(=O)C23CC4CC(CC(C4)C2)C3)c(=O)n(C)c1=O`, the growth inhibition is 11.6% under setting [1] and 6.55% (inactive) (S. cerevisiae wild-type growth).
`O=C(CCC(=O)OCC(F)(F)C(F)F)NCc1ccccc1`: the growth inhibition was 8.11% under setting [1] and 2.5% (inactive) (S. cerevisiae wild-type growth).
On the same counts, the results for `CCCCN(CC)CCNC(=O)c1[nH]c(C)c(C(C)=O)c1C` are 17.6% and 11.2% (inactive).
Taken in the same sequence, the figures for `CCOc1ccc(-c2nc(C)sc2CC(=O)O)cc1` were 14.9% and 16.7% (inactive).
As for `CC(C)(C)NC(=O)CN(Cc1cccs1)C(=O)CNS(=O)(=O)c1ccccc1`, the growth inhibition under setting [1] worked out at 14.1% and the growth inhibition (S. cerevisiae wild-type growth) is 11.6% (inactive).
Taken in the same sequence, the figures for `O=c1c2ccccc2nc2n1C1(CCCCC1)Cc1ccccc1-2` were 2.94% and 5.38% (inactive).
On the same counts, the results for `CN(C)/C=C1/C(=O)Nc2ccccc21` are 0% and 16.7% (inactive).
Take `O=C(CSc1n[nH]c(-c2cccnc2)n1)Nc1ccnc2ccccc12`: the growth inhibition was 7.69% under setting [1] and 1% (inactive) (S. cerevisiae wild-type growth).
For `CC1CCc2c(sc3nc4n(c(=O)c23)CCS4)C1` (stereo not given), the growth inhibition under setting [1] came out at 15.4% and the growth inhibition (S. cerevisiae wild-type growth) is 36.9% (inactive).
On the same counts, the results for `Clc1cccc(N=C2NN=C(c3ccc4c(c3)OCCO4)CS2)c1` are 5.13% and -0.77% (inactive).
On the same counts, the results for `OC(C#CCN1CCOCC1)(c1ccccc1)C1CCCCC1` (stereo not given) are 7.89% and 34.3% (inactive).
On the same counts, the results for `O=S(=O)(NCC1OCCc2ccccc21)c1ccccc1` (stereo not given) are 15.2% and 16.1% (inactive).
For the compound `COC(=O)c1c(C)c(C)nc(N)c1C#N`, the growth inhibition is, setting by setting: under setting [1], -9.52%; (S. cerevisiae wild-type growth) -10.8% (inactive).
`CCc1c(O)nc(SCC(=O)Nc2ccccc2)n(C(C)CC)c1=O` (stereo not given): the growth inhibition is 12.8% under setting [1] and 10% (inactive) (S. cerevisiae wild-type growth).
On the same counts, the results for `COc1cc2c(cc1OC)C(C(C)C)=NC(C)(C)C2` are 3.13% and 7.59% (inactive).
On the same counts, the results for `Cc1[nH][nH]c(=O)c1C(c1ccc(-c2ccc(Cl)cc2)o1)c1c(C)[nH][nH]c1=O` are 63% and 75.8% (active).
Taken in the same sequence, the figures for `CC(C)NC(=O)C(=O)NCCN1CCN(S(=O)(=O)c2ccc(Cl)cc2)CC1` were 7.69% and 7.31% (inactive).
For `CCN(CC)CCn1c(=S)[nH]c2ncccc2c1=O`, the growth inhibition runs as follows: under setting [1], 5.13%; (S. cerevisiae wild-type growth) 11.5% (inactive).
Taken in the same sequence, the figures for `CCOC(=O)C1=C(C)NC(SC)=NC1c1ccccc1` (stereo not given) were -3.45% and -15.1% (inactive).
On the same counts, the results for `COc1ccc(O)c(C(=O)c2cnc3onc(C(C)C)c3c2)c1` are -10.5% and 8.18% (inactive).
Taken in the same sequence, the figures for `CC(OC(=O)CN1C(=O)C2CCCCC2C1=O)C(=O)Nc1ncc(Cl)cc1Cl` (stereo not given) were 15.2% and 19.3% (inactive).
As for `CCOC(=O)c1ccc2c(c1)nc(SCC(=O)NC(C)C)n2CC`, the growth inhibition reads like this: under setting [1], 7.69%; (S. cerevisiae wild-type growth) 3.45% (inactive).
On the same counts, the results for `O=C(CN1CCSCC1)N/N=C/c1ccc(F)cc1` are 17.5% and 10% (inactive).
Taken in the same sequence, the figures for `C=CCNC(=O)c1ccc(C)c(Br)c1` were 0% and 6.76% (inactive).
On the same counts, the results for `COC(=O)C1CCN(CC(N)=O)CC1` are 17.5% and 20.8% (inactive).
On to `Cc1cccc(NC(=O)C2CCCN2S(=O)(=O)c2ccc(F)cc2)c1C` (stereo not given), for which the growth inhibition was 13.8% under setting [1] and 9.79% (inactive) (S. cerevisiae wild-type growth).
Regarding `Cc1ccc(S(=O)(=O)NC(=O)COc2ccccc2C)cc1`, the growth inhibition runs as follows: under setting [1], 10.5%; (S. cerevisiae wild-type growth) 6.06% (inactive).
Taken in the same sequence, the figures for `CCCOc1ccc(C2NC(=O)NC(c3ccccc3)=C2C(C)=O)cc1OCC` (stereo not given) were 7.89% and 4.64% (inactive).
On the same counts, the results for `Cc1cccc(N(CC(=O)N2CCOCC2)S(C)(=O)=O)c1` are -23.8% and 4.83% (inactive).
Taken in the same sequence, the figures for `COC(=O)c1ccc(Cc2ccccc2)o1` were 19.4% and 10% (inactive).
With `O=C(c1cccc(F)c1)N1CCC(O)(c2cccnc2)CC1`, the growth inhibition by setting is: under setting [1], -27.3%; (S. cerevisiae wild-type growth) 1.72% (inactive).
On the same counts, the results for `CC(c1ccco1)N(C(=O)COc1ccccc1[N+](=O)[O-])c1ccccn1` (stereo not given) are -23.8% and -11% (inactive).
Take `CCN(CC)C(=O)CSc1ncnc2c1cnn2-c1ccccc1`: the growth inhibition runs as follows: under setting [1], -12.9%; (S. cerevisiae wild-type growth) 1.3% (inactive).
Take `Cc1[nH]n(-c2cccc(Cl)c2)c(=O)c1/C=N/n1c(C)nc2ccccc2c1=O`: the growth inhibition reads like this: under setting [1], 2.56%; (S. cerevisiae wild-type growth) 21% (inactive).
